These results are taken from ChEMBL document CHEMBL4814064, “Azetidinimines as a novel series of non-covalent broad-spectrum inhibitors of β-lactamases with submicromolar activities against carbapenemases KPC-2 (class A), NDM-1 (class B) and OXA-48 (class D)” (Eur J Med Chem, 2021).

Test [1] can be described thus: Inhibition of NDM-1 (unknown origin) expressed in Escherichia coli BL21 (DE3) incubated for 3 mins by spectrophotometric analysis. Also on record: species or system Bacteria. In a few lines:
(§1)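 NDM-1 (1 nM, His-tagged, expressed in E. coli BL21(DE3) with 1 mM IPTG for 3 h at 37 °C, purified, kept with 50 µM ZnSO4). Run in 100 mM phosphate pH 7 with 50 µM ZnSO4, 3 min enzyme–inhibitor preincubation, then 100 µM imipenem. Initial rates at 297 nm over 600 s, 25 °C. Triplicate seven-point IC50 converted to Ki (Cheng–Prusoff); percent inhibition at 10 µM.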

Test [2] in a line: Inhibition of OXA-48 (unknown origin) expressed in Escherichia coli BL21 (DE3) incubated for 3 mins by spectrophotometric analysis. Details: species or system Bacteria; call rule not given here. In a few lines: (§2)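 OXA-48 at 5.8 nM (His-tagged, expressed in BL21(DE3), purified in K2SO4 buffers) in 100 mM phosphate pH 7 plus 50 mM NaHCO3. Inhibitor preincubated 3 min; substrate 100 µM imipenem; initial velocities at 297 nm, 600 s, 25 °C. Seven inhibitor concentrations in triplicate give IC50, converted to Ki by Cheng–Prusoff; percent inhibition at 10 µM.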

Test [3] deals with Bacteria. As to the kind of experiment: Inhibition of NDM-1 (unknown origin) expressed in Escherichia coli BL21 (DE3) at 10 uM incubated for 3 mins by spectrophotometric analysis relative to control. In a few lines: as §1
The target of test [4] is Class A carbapenemase KPC-2 (Escherichia coli) (UniProt A8DS27). As to the kind of experiment: Inhibition of KPC-2 (unknown origin) expressed in Escherichia coli BL21 (DE3) at 10 uM incubated for 3 mins by spectrophotometric analysis relative to control. In a few lines:
(§3)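 Preincubated 3 min with inhibitor in 100 mM phosphate pH 7. Imipenem 100 µM; hydrolysis followed at 297 nm for 600 s at 25 °C. IC50 from seven concentrations in triplicate; Ki by Cheng–Prusoff. Percent inhibition read at 10 µM.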

The target in test [5] is Class A carbapenemase KPC-2 (Escherichia coli, UniProt A8DS27). As to the kind of experiment: Inhibition of KPC-2 (unknown origin) expressed in Escherichia coli BL21 (DE3) incubated for 3 mins by spectrophotometric analysis. A digest of the protocol:
as §3

Test [6] has as its system Bacteria. Put plainly: Inhibition of OXA-48 (unknown origin) expressed in Escherichia coli BL21 (DE3) at 10 uM incubated for 3 mins by spectrophotometric analysis relative to control. In a few lines: as §2

Some results are limits rather than exact numbers.

For orientation: Ki means a dissociation constant, usually derived from enzyme kinetics or from competition with a known ligand. For orientation: inhibition means the percentage by which the read-out fell short of the control. Read a low inhibition as a weak effect. With `CSc1ccc(N2/C(=N/c3ccccc3)CC2c2ccccc2)cc1` (racemic), the Ki in test [1] (read-out: Ki) is less than 500 nM; in test [2], “Not Active”. Besides, the inhibition in the test on Bacteria [3] was more than 50%; in test [4] it was 50%.

As for `COc1ccc(N2/C(=N/c3ccccc3)CC2c2ccccc2)cc1` (racemic), the Ki in test [1] (read-out: Ki) is 1000 nM; in test [2], “Not Active”; in test [5] (read-out: Ki), 3600 nM. Also, the inhibition in the test on Bacteria [3] was 90%; in test [4] it was more than 50%.

By IC50 is commonly meant the concentration that gives 50% inhibition. Read a high IC50 as weaker potency. Compound `COc1ccc(N2/C(=N/c3ccccc3)C[C@@H]2c2ccccc2)cc1` showed an IC50 in test [1] of less than 5000 nM. Further, in the test on Bacteria [3], the inhibition was determined as 95%.

For `c1ccc(/N=C2\CC(c3ccccc3)N2c2ccc3c(c2)OCO3)cc1` (racemic), the Ki in test [1] (read-out: Ki) is 2390 nM; in test [2], “Not Active”; in test [5] it was “Not Active”. The inhibition in the test on Bacteria [3] was more than 50%.

As for `COc1ccc(N2/C(=N/c3ccccc3)CC2c2ccc3ccccc3c2)cc1` (racemic), the Ki is 1000 nM in test [1] (read-out: Ki), 1300 nM in test [2] (read-out: Ki) and 2200 nM in test [5] (read-out: Ki). In addition, the inhibition (in the test with Bacteria [3]; with Bacteria [6]; in test [4]) was more than 50% each time.

With `c1ccc(/N=C2\CC(c3ccccc3)N2c2ccccc2)cc1` (racemic), the Ki in test [1] (read-out: Ki) was found to be 4620 nM; in test [2] (read-out: Ki), 800 nM; in test [5] (read-out: Ki) it was 2410 nM. Besides, the inhibition (in the test with Bacteria [3]; with Bacteria [6]; in test [4]) was more than 50% each time.

As for `COc1ccc(N2/C(=N/c3ccc(Br)cc3)CC2c2ccc3ccccc3c2)cc1` (racemic), the Ki in test [1] (read-out: Ki) turned out to be 520 nM; in test [2] (read-out: Ki), 390 nM; in test [5] (read-out: Ki), 5230 nM. In addition, the inhibition (in the test with Bacteria [3]; in the test with Bacteria [6]; in test [4]) was more than 50% in each case.

In the case of `c1ccc(/N=C2\CC(c3ccccc3)N2c2ccc3c(c2)OCCO3)cc1` (racemic), the Ki was determined as 730 nM in test [1] (read-out: Ki) and 3600 nM in test [5] (read-out: Ki). For the same compound, the figures for the inhibition (with Bacteria [3]; with Bacteria [6]; in test [4]) were more than 50%, 37% and more than 50%, respectively.

Regarding `COc1ccc(N2/C(=N/c3ccccc3)C[C@H]2c2ccccc2)cc1`, the IC50 in test [1] is less than 5000 nM. In the test on Bacteria [3], the inhibition was 95%.

Consider `COc1ccc(N2/C(=N/c3ccc(I)cc3)CC2c2ccc(Cl)cc2)cc1` (racemic), for which the results for the Ki in test [1] (read-out: Ki), in test [2] (read-out: Ki) and in test [5] (read-out: Ki) were 330 nM, 830 nM and 1770 nM, respectively. Further, the inhibition (in the test with Bacteria [3]; in the test on Bacteria [6]; in test [4]) was more than 50% throughout.

As for `COc1ccc(N2/C(=N/c3ccc(C(F)(F)F)cc3)CC2c2ccc(Cl)cc2)cc1` (racemic), the Ki in test [1] (read-out: Ki) came to 320 nM; in test [5] (read-out: Ki), 2360 nM. Besides, the inhibition in the test on Bacteria [3] is more than 50%; in the test on Bacteria [6] it was 32%; in test [4], more than 50%.

Consider `CCOc1ccc(N2/C(=N/c3ccccc3)CC2c2ccccc2)cc1` (racemic), for which the Ki was 1000 nM in test [1] (read-out: Ki) and 1400 nM in test [5] (read-out: Ki). The inhibition with Bacteria [3] is more than 50%; in the test with Bacteria [6], 45%; in test [4], more than 50%.

As to `OCc1ccc(N2/C(=N/c3ccc(I)cc3)CC2c2ccc(Cl)cc2Cl)cc1` (racemic), the results for the Ki in test [1] (read-out: Ki), in test [2] and in test [5] (read-out: Ki) were 1300 nM, “Not Active” and 3890 nM, respectively. The inhibition (with Bacteria [3]; in test [4]) was more than 50% in each case.

Take `COc1ccc(N2/C(=N/c3ccc(Br)cc3)CC2c2ccc(Cl)cc2Cl)cc1` (racemic): the Ki in test [1] (read-out: Ki) is 580 nM. The inhibition is more than 50% with Bacteria [3], 46% in the test with Bacteria [6] and 30% in test [4].

Consider `Oc1ccc(N2/C(=N/c3ccccc3)CC2c2ccccc2)cc1` (racemic), for which the Ki in test [1] (read-out: Ki) amounted to 360 nM. Moreover, the inhibition with Bacteria [3] was more than 50%; in the test with Bacteria [6], 26%; in test [4], 45%.

`COc1ccc(C2C/C(=N\c3ccccc3)N2c2ccc(OC)cc2)cc1` (racemic): the Ki in test [1] (read-out: Ki) was 2400 nM; in test [2], “Not Active”; in test [5], “Not Active”. Besides, in the test with Bacteria [3], the inhibition is more than 50%.

`CCOc1ccc(N2/C(=N/c3ccc(I)cc3)CC2c2ccc3ccccc3c2)cc1` (racemic): the figures for the Ki in test [1] (read-out: Ki), in test [2] (read-out: Ki) and in test [5] (read-out: Ki) were 250 nM, 700 nM and 1840 nM, respectively. For the same compound, the inhibition (in the test with Bacteria [3]; in the test with Bacteria [6]; in test [4]) was more than 50% throughout.

As to `COc1cc(N2/C(=N/c3ccccc3)CC2c2ccccc2)cc(OC)c1OC` (racemic), the Ki entry in test [1], in test [2] and in test [5] was “Not Active” throughout.

With `CCOc1ccc(N2/C(=N/c3ccccc3)CC2c2ccc3ccccc3c2)cc1` (racemic), in test [1] (read-out: Ki), the Ki was determined as 2400 nM. This compound gave an inhibition with Bacteria [3] of more than 50%.

Regarding `COc1ccc(N2/C(=N/c3ccccc3)CC2c2cccnc2)cc1` (racemic), the Ki result in test [1], in test [2] and in test [5] was “Not Active” each time.

In the case of `COc1ccc(N2/C(=N/c3ccc(Cl)cc3)CC2c2ccc3ccccc3c2)cc1` (racemic), the Ki was 730 nM in test [1] (read-out: Ki) and 3940 nM in test [5] (read-out: Ki). The inhibition in the test on Bacteria [3] is more than 50%; with Bacteria [6], 18%; in test [4] it was more than 50%.

Consider `COc1ccc(N2/C(=N/c3ccc(I)cc3)CC2c2cc(Cl)cc(Cl)c2)cc1` (racemic), for which the Ki is 2040 nM in test [1] (read-out: Ki) and 530 nM in test [2] (read-out: Ki). In addition, the inhibition in the test with Bacteria [3] is more than 50%; with Bacteria [6], more than 50%; in test [4], 42%.

Take `Ic1ccc(N2/C(=N/c3ccccc3)CC2c2ccccc2)cc1` (racemic): the Ki in test [1] (read-out: Ki) is 1900 nM. In the test on Bacteria [3], this compound showed an inhibition of more than 50%.

As to `COc1ccc(N2/C(=N/c3ccccc3)CC2c2ccccc2)cc1OC` (racemic), the Ki in test [1] (read-out: Ki) was 2400 nM; in test [2], “Not Active”; in test [5] it was “Not Active”. The same compound registered an inhibition in the test on Bacteria [3] of more than 50%.

As for `COc1ccc(N2/C(=N/c3ccc(Cl)cc3)CC2c2ccc(Cl)cc2)cc1` (racemic), the Ki is 240 nM in test [1] (read-out: Ki) and 1930 nM in test [5] (read-out: Ki). In addition, the inhibition in the test with Bacteria [3] is more than 50%; with Bacteria [6], 27%; in test [4] it was more than 50%.

In the case of `COc1ccc(/N=C2\CC(c3ccc(Cl)cc3)N2c2ccc(OC)cc2)cc1` (racemic), the inhibition constant Ki is 860 nM in test [1] (read-out: Ki) and “Not Active” in test [5]. The inhibition in the test with Bacteria [3] is more than 50%; in the test with Bacteria [6] it was 31%.

Consider `COc1ccc(N2/C(=N/c3ccccc3)CC2c2ccc(I)cc2)cc1` (racemic), for which the Ki in test [1] (read-out: Ki) was 490 nM; in test [5] (read-out: Ki) it was 730 nM. Moreover, the inhibition was more than 50% with Bacteria [3], 33% with Bacteria [6] and more than 50% in test [4].

For the compound `CCOc1ccc(N2/C(=N/c3ccc(Cl)cc3)CC2c2ccc3ccccc3c2)cc1` (racemic), the Ki in test [1] (read-out: Ki) stood at 270 nM; in test [5] (read-out: Ki), 1960 nM. Further, the inhibition in the test on Bacteria [3] is more than 50%; in the test with Bacteria [6], 30%; in test [4], more than 50%.

Turning to `COc1cccc(N2/C(=N/c3ccccc3)CC2c2ccccc2)c1` (racemic), the Ki was 650 nM in test [1] (read-out: Ki) and 3600 nM in test [5] (read-out: Ki). Moreover, the inhibition in the test with Bacteria [3] is more than 50%; with Bacteria [6], 28%; in test [4] it was more than 50%.

Regarding `COc1ccc(N2/C(=N/c3ccccc3)CC2c2ccc(F)cc2)cc1` (racemic), the Ki entry in test [1] and in test [5] was “Not Active” in each case.

Take `COc1ccc(N2/C(=N/c3ccccc3)CC2c2cc(Cl)cc(Cl)c2)cc1` (racemic): the Ki in test [1] (read-out: Ki) is 1000 nM; in test [5] (read-out: Ki), 1400 nM. The inhibition was more than 50% with Bacteria [3], 20% with Bacteria [6] and more than 50% in test [4].

Consider `COc1ccc(N2/C(=N/c3ccccc3)CC2c2ccc(Cl)cc2)cc1` (racemic), for which the Ki in test [1] (read-out: Ki) is 1000 nM; in test [2], “Not Active”; in test [5] it was “Not Active”. The same compound yielded an inhibition in the test with Bacteria [3] of more than 50%.

For `O=C(O)c1ccc(N2/C(=N/c3ccc(I)cc3)CC2c2ccc(Cl)cc2Cl)cc1` (racemic), the Ki was 35 nM in test [1] (read-out: Ki), “Not Active” in test [2] and 4150 nM in test [5] (read-out: Ki). Moreover, the inhibition (with Bacteria [3]; in test [4]) was more than 50% each time.

With `c1ccc(COc2ccc(N3/C(=N/c4ccccc4)CC3c3ccccc3)cc2)cc1` (racemic), the Ki is 200 nM in test [1] (read-out: Ki) and 1150 nM in test [5] (read-out: Ki). Moreover, the inhibition was more than 50% with Bacteria [3], 31% in the test with Bacteria [6] and more than 50% in test [4].
